The list is not random: actives were taken first. Their share in the collection is about 2.9%.
VIM-2 inhibitor = inhibitors of Pseudomonas aeruginosa VIM-2 metallo-beta-lactamase; purified VIM-2, nitrocefin hydrolysis, epi-absorbance fluorescence; inhibition, % at 5.6 µM; hit rate 0.89% among 290,000;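 active = inhibition above the mean of all tested compounds plus 3 SD, cutoff set per screening run, cut at about 7.5% in these data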;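 also: red hydrolysis product quenches plate fluorescence so inhibitors raise well fluorescence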
Mot1-301 SUMO = inhibitors of SUMOylation pathway: yeast Mot1-301 growth rescue | S. cerevisiae Mot1-301 growth rescue, ATP luminescence, 38.5C; percent above DMSO median, 100 means doubled | growth rescue, % at 18.8 µM | AID 2716 | hit rate 1% among 320,000;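 active = every valid replicate shows activation above 250% relative to neutral control wells; inactive = the rest, any valid replicate at or below 250%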
NALP1 inh = blocks the NALP1 inflammasome reconstituted in yeast; hit rate 0.61% among 280,000; S. cerevisiae NALP1/ASC/caspase-1 growth, X-gal OD620, 72 h; inhibition, % at 10 µM; in the data active = inhibition mostly above about 24%, no sharp cut-off; inactive = mostly below about 32%
UBC9 SUMO inh = SUMOylation inhibition; P63279; HTRF SUMOylation assay, SAE1/SAE2 + UBC9, in vitro; inhibition, % at 35 µM; hit rate 0.36% among 290,000; AID 2006; in the data active = inhibition above about 50%, passing the limit was not always enough
Target sequence (P63279 whole entry, looked up): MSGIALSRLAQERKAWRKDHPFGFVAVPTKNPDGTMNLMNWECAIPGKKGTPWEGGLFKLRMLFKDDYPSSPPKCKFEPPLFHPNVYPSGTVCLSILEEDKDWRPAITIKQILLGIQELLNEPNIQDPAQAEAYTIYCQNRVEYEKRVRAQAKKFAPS
DNA FID counter = counter-screen for HCV NS3 helicase inhibitors: DNA intercalator displacement | inhibition, % at 7.9 µM | AID 1845 | hit rate 0.17% among 290,000 | DNA fluorescent intercalator displacement, fluorescence; in the data active = inhibition above about 37%;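 also: higher means more ethidium bromide displaced from hairpin DNA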
IMP-1 inhibitor = inhibitors of Pseudomonas aeruginosa IMP-1 metallo-beta-lactamase | purified IMP-1, nitrocefin hydrolysis, epi-absorbance fluorescence | hit rate 0.45% among 290,000 | inhibition, % at 5.6 µM;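 active = inhibition above the mean plus 3 SD of all compounds in the same screening run, cut at about 4.5% in these data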
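System: purified recombinant IMP-1 beta-lactamase. Medium: Zinc- and detergent-supplemented HEPES buffer, pH 7.1. Compound: one 5.6 µM dose […]. Schedule: 15 min preincubation plus 25 min reaction at 25 °C. Technique: Epi-absorbance fluorescence, 480 nm excitation, 530 nm emission.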
A number is an active result; . = inactive; ? = inconclusive; / = not tested or not shown.

SMILES	VIM-2 inhibitor	Mot1-301 SUMO	NALP1 inh	UBC9 SUMO inh	DNA FID counter	IMP-1 inhibitor
Cn1ccc(C(=O)Nc2cccnc2Cl)n1	.	/	.	.	.	.
COc1ccc(OC)c2c(C)c(C)[nH]c12	8.2	.	.	.	.	.
CN1CCN(c2ccccc2NC(=O)c2ccc(N3CCCCC3)c([N+](=O)[O-])c2)CC1	.	.	.	.	.	.
CCOc1ccc(-c2nc(C#N)c(N3CCN(Cc4ccccc4)CC3)o2)cc1	.	.	.	.	.	.
CC(C)(C)c1ccc(C(=O)NCc2nnc(SCC(=O)NCc3ccco3)o2)cc1	.	.	.	.	.	.
NS(=O)(=O)c1ccc(CCNc2nc3c(-c4cccc(F)c4)nnn3c3ccccc23)cc1	.	546	.	.	.	.
COc1ccc(C(=O)N2CCC(C(=O)O)CC2)c2ccccc12	.	.	.	.	.	.
O=C(/C=C/c1ccc(Cl)cc1)c1cccnc1	.	.	.	.	.	.
CC(=O)Oc1ccc(N2C(=O)C3C(C2=O)C2(C)C=CC3(C)O2)cc1 (stereo not drawn)	/	.	.	.	/	/
CC1CCCC(C)N1C(=O)Cc1ccccc1 (stereo not drawn)	.	.	.	.	.	.
Cc1ccc(S(=O)(=O)n2nc(C)cc2C)cc1	.	.	.	.	.	.
COC(=O)Cc1ccc(NC(=S)Nc2ccc(N3CCOCC3)cc2)cc1	.	.	.	.	.	.
CCCCN(C)CCNC(=O)c1cc2c(=O)[nH]c3ccccc3c2n1C	8.6	.	.	.	.	.
C#CCOCCOCCOCCNc1nc(N2CCN(C(=O)[C@H]([C@@H](C)CC)n3cc([C@@H](N)CC(C)C)nn3)CC2)nc(N2CCN(C(=O)[C@H](CCCCN)n3cc([C@@H](N)C(C)CC)nn3)CC2)n1 (stereo partly drawn)	.	.	.	.	45	.
CCc1noc(C)c1C(=O)Nc1ccc(C#N)cc1	/	.	/	/	/	/
CC(=O)Oc1ccc2c3c(c(=O)oc2c1)CCCC3	.	.	.	.	.	.
Cc1c(N=Nc2c(-c3ccc([N+](=O)[O-])cc3)[nH]n(C(N)=S)c2=O)cccc1[N+](=O)[O-]	.	/	.	69	.	.
C/C(=N\NC(=O)C(N)=O)c1cccc([N+](=O)[O-])c1	.	.	.	.	.	15
Cc1ccc(C)c(N2CCN(S(=O)(=O)c3csc(C(N)=O)c3)CC2)c1	.	.	.	.	.	.
CC(CN1CCN(C)CC1)OC(=O)c1ccccc1Cl (stereo not drawn)	.	346	.	.	.	.
COc1ccc(C(=O)C(CCCCC(CN(C)C)C(=O)c2ccc(OC)cc2)CN(C)C)cc1 (stereo not drawn)	.	.	25	.	.	.
CCCCOc1ccc(C(=O)N2CCN(CC(=O)Nc3ccc(C)cc3)CC2)cc1OC	.	.	.	.	.	.
CC(C(Sc1ccccc1N)c1ccccc1)[N+](=O)[O-] (stereo not drawn)	.	747	/	.	.	.
CCN1/C(=C/c2ccc3cccc(C)c3[n+]2CC)Sc2ccccc21	.	.	34	.	.	.
CC(C)(c1ccccc1)c1ccc(OCCCNCCO)cc1	.	/	.	.	.	5.4
SMILES	VIM-2 inhibitor	Mot1-301 SUMO	NALP1 inh	UBC9 SUMO inh	DNA FID counter	IMP-1 inhibitor
COCCCNCCCCOc1ccc(Br)cc1C	.	269	.	.	.	.
O=C(CN1CCCC1c1ccc2c(c1)OCCO2)NC(=O)Nc1ccccc1 (stereo not drawn)	/	.	/	/	/	/
S=C(NCCN1CCOCC1)Nc1ccc(Br)cc1	.	.	.	.	.	.
CCOc1ccc(C(=O)C(CCC(CN(C)C)C(=O)c2ccc(OCC)cc2)CN(C)C)cc1 (stereo not drawn)	.	/	48	.	.	.
C#CCOCCOCCOCCNc1nc(N2CCN(C(=O)[C@H]([C@@H](C)CC)n3cc([C@@H](N)CC(C)C)nn3)CC2)nc(N2CCN(C(=O)[C@H](CCCCN)n3cc([C@@H](N)CC(C)C)nn3)CC2)n1	.	.	.	.	38	.
O=C(O)CN1CCN(Cc2cccc(Cl)c2)C1=O	.	.	.	.	.	.
CC(C)Oc1ccc2c3c(c(=O)oc2c1)CCC3	8.6	.	.	.	.	.
O=C1c2cccc3cccc(c23)C(=O)N1c1ccc2ncccc2c1	.	.	.	.	.	9.3
O=C(Nc1nn[nH]n1)C12CC3CC(CC(C3)C1)C2	9.0	.	.	.	.	.
CCCCS(=O)(=O)N1CCCC(C(=O)Nc2ccc3c(c2)CCC3)C1 (stereo not drawn)	.	.	26.9	.	.	.
COc1cc(NC(=O)C(=O)NCCN2CCNCC2)c(OC)cc1Cl	10	.	.	.	.	.
COc1ccc2c(c1)C(=O)N1[C@H]3c4cc(OC)ccc4OC[C@@H]3[C@H](c3ccccc3)[C@]1(C)C(=O)N2	/	.	/	/	/	/
Cc1cc(=O)nc2c3ccccc3n(CC(=O)NCCCN3CCCCC3C)n12 (stereo not drawn)	.	.	.	.	.	.
CN(C)CC(CCC(CN(C)C)C(=O)c1ccccc1)C(=O)c1ccccc1 (stereo not drawn)	.	/	26	.	.	.
Cc1ccc(O)c(C(=O)c2cc(C#N)c3nc4ccccc4n3c2)c1	.	.	.	.	.	.
COc1ccc(OCCN(C)Cc2ccccc2)cc1	.	.	.	.	.	.
COc1ccc(-c2c(C(F)(F)F)[nH]n3c(=O)cc(-c4ccccc4)nc23)cc1	.	.	/	51	.	.
O=C1CN(C(=O)c2c(F)cccc2F)C(c2ccc(F)cc2)c2cc(Br)ccc2N1 (stereo not drawn)	.	.	.	.	.	.
CCCCOC(=O)Cn1c(-c2ccccc2)nc2ccccc2c1=O	.	553	.	.	.	.
CC(=O)c1ccc(N2CCN(C(=O)CCCn3c(=S)[nH]c4cc5c(cc4c3=O)OCO5)CC2)cc1	.	298	.	.	.	.
Cc1cc(C)n2nc(SCCOc3ccccc3F)nc2n1	.	.	.	.	.	.
COc1ccc2oc(=O)c(-c3nnc(NCc4ccco4)s3)cc2c1	.	.	.	?	.	.
O=C(/C=C/c1ccccc1Cl)c1cccnc1	.	275	.	.	.	.
O=c1c2[nH]c3ccc(F)cc3c2ncn1CCCN1CCOCC1	.	.	.	.	.	.
COC(=O)CCC(=O)OC1(C)C(=O)C2=CN(Cc3ccccc3)C(c3ccc(OC)cc3)=CC2=C(Br)C1=O (stereo not drawn)	/	.	/	/	/	/
SMILES	VIM-2 inhibitor	Mot1-301 SUMO	NALP1 inh	UBC9 SUMO inh	DNA FID counter	IMP-1 inhibitor
COc1cc(CNC(=O)c2cccc(COc3ccc(Cl)cc3)c2)cc(OC)c1	.	.	.	.	.	.
CC1CC/C(=N/Nc2ccccc2)C(=O)N1 (stereo not drawn)	.	.	.	.	.	.
CC1(C)OC(=O)N(c2ccccc2)C12C=Cc1c(ccc3ccccc13)O2 (stereo not drawn)	.	274	.	.	.	.
CN(C)CCCN(Cc1ccccc1)C(=S)Nc1cccc(C(F)(F)F)c1	.	.	.	.	.	.
CCCCOc1cccc(C(=O)Nc2ccc(S(=O)(=O)Nc3nnc(CC)s3)cc2)c1	.	.	.	.	.	.
Cc1ccc(S(=O)(=O)NCCNC(=O)c2ccc(C)nc2)cc1	.	.	.	.	.	.
CC(CN1CCCC1)OC(=O)c1ccccc1Cl (stereo not drawn)	.	.	.	.	.	.
Cc1c(OC(=O)CNC(=O)OC(C)(C)C)ccc2c3c(c(=O)oc12)CCC3	23	.	.	.	.	.
O=C1c2cccc3cccc(c23)C(=O)N1c1nccs1	.	.	.	.	.	.

Source: PubChem BioAssay (several laboratories)
